In ChEMBL document CHEMBL4364292, “Discovery of a Potent and Selective CCR4 Antagonist That Inhibits Treg Trafficking into the Tumor Microenvironment” (J Med Chem, 2019):

What was measured:
[1] = Hepatic clearance in rat at 0.5 mg/kg, iv or 2 mg/kg, po; assay type: ADME, organism-based; settings: in vivo
[2] = Oral bioavailability in rat at 2 mg/kg, po; assay type: ADME, organism-based; settings: in vivo
[3] = Bioavailability in mouse; assay type: ADME, organism-based; settings: in vivo
[4] = Terminal half-life in dog at 0.5 mg/kg, iv; assay type: ADME, organism-based, Canis lupus familiaris; settings: in vivo, read-out: beta t1/2 (converted)
Summary of the method: (§1)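 Cross-species PK (dog, cynomolgus monkey): 0.5 mg/kg IV or 2 mg/kg PO; three animals per group.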

Cytochrome P450 2D6 = Cytochrome P450 2D6 (Homo sapiens, UniProt P10635); test: Inhibition of CYP2D6 (unknown origin); assay type: ADME
Summary of the method: (§2)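 CYP inhibition tested against 1A2, 2C9, 2C19, 2D6 and 3A4; IC50 in μM.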

[5] = Volume of distribution at steady state in rat at 0.5 mg/kg, iv or 2 mg/kg, po; assay type: ADME, organism-based; settings: in vivo, read-out: Vdss
[6] = Terminal half-life in rat at 0.5 mg/kg, iv or 2 mg/kg, po; assay type: ADME, organism-based; settings: in vivo, read-out: beta t1/2 (converted)
[7] = Hepatic clearance in dog at 0.5 mg/kg, iv or 2 mg/kg, po; assay type: ADME, organism-based, Canis lupus familiaris; settings: in vivo; summary of the method: as §1
[8] = Oral bioavailability in dog at 2 mg/kg, po; assay type: ADME, organism-based, Canis lupus familiaris; settings: in vivo; summary of the method: as §1
[9] = Terminal half-life in cynomolgus monkey at 0.5 mg/kg, iv; assay type: ADME, organism-based, Macaca fascicularis; settings: in vivo, read-out: beta t1/2 (converted); summary of the method: as §1
Mus musculus [10] = test: Inhibition of anti-CD3/CD28-stimulated B6-Foxp3 GFP positive mouse T-reg cell migration into tumor of mouse Pan02 cells implanted in po dosed C57BL/6 mouse assessed as decrease in number of GFP positive T-reg cells in tumor treated 24 hrs prior to T-reg cell addition followed by daily compound dosing for subsequent 4 days and measured on day 6 by flow cytometry; assay type: functional, organism-based
Summary of the method: (§3)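 Pan02 pancreatic tumor-bearing mice dosed QD for 6 days at 10 or 30 mg/kg. GFP+ induced Treg, made from naive CD4+ T cells of Foxp3-GFP transgenic mice, injected 24 h after first dose. GFP+ Treg counted in tumor and spleen versus vehicle group; plasma level taken 24 h after last dose; one-way ANOVA.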

[11] = Oral bioavailability in cynomolgus monkey at 2 mg/kg, po; assay type: ADME, organism-based, Macaca fascicularis; settings: in vivo; summary of the method: as §1
[12] = molecular target: T1, C-C chemokine receptor type 4 (Homo sapiens, UniProt P51679); test: Antagonist activity at human CCR4 expressed in rat chem-5 cells assessed as inhibition of CCL22-induced calcium flux measured at 2.5 secs time interval for 45 secs by fluorescence assay; assay type: functional, cell-based
T1 sequence (P51679 whole entry): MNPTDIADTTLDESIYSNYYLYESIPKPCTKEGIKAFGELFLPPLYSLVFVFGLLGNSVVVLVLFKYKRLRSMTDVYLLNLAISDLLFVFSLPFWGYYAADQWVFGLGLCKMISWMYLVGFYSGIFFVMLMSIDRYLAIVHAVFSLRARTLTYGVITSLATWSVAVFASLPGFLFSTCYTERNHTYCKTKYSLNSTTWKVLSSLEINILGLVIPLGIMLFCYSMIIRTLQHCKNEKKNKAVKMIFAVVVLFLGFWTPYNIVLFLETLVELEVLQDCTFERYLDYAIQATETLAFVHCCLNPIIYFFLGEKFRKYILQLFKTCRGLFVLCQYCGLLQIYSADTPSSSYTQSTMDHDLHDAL
Summary of the method: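 Calcium flux functional readout of CCR4 antagonism, run without serum; IC50 reported.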

[13] = Volume of distribution at steady state in mouse; assay type: ADME, organism-based; settings: in vivo, read-out: Vdss
Mus musculus [14] = test: Inhibition of anti-CD3/CD28-stimulated B6-Foxp3 GFP positive mouse T-reg cell migration into tumor of mouse Pan02 cells implanted in C57BL/6 mouse assessed as decrease in number of GFP positive T-reg cells in tumor at 30 mg/kg, po qd treated 24 hrs prior to T-reg cell addition followed by compound dosing for subsequent 4 days and measured on day 6 by flow cytometry relative to control; assay type: functional; settings: C57BL/6, Pan02, po; summary of the method: as §3
[15] = Terminal half-life in rat at 0.5 mg/kg, iv; assay type: ADME, organism-based; settings: in vivo, read-out: beta t1/2 (converted)
Cytochrome P450 2C9 = Cytochrome P450 2C9 (Homo sapiens, UniProt P11712); test: Inhibition of CYP2C9 (unknown origin); assay type: ADME; summary of the method: as §2
[16] = Hepatic clearance in cynomolgus monkey at 0.5 mg/kg, iv or 2 mg/kg, po; assay type: ADME, organism-based, Macaca fascicularis; settings: in vivo; summary of the method: as §1
[17] = Stability in rat hepatocytes assessed as compound remaining incubated for 60 mins under shaking condition by LC-MS/MS analysis; assay type: ADME, cell-based, Hepatocyte; settings: read-out: Stability
Summary of the method: (§4)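 Human and rat hepatocytes exposed to compound; percent parent remaining reported.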

Cytochrome P450 2C19 = Cytochrome P450 2C19 (Homo sapiens, UniProt P33261); test: Inhibition of CYP2C19 (unknown origin); assay type: ADME; summary of the method: as §2
Cytochrome P450 1A2 = molecular target: T2, Cytochrome P450 1A2 (Homo sapiens, UniProt P05177); test: Inhibition of CYP1A2 (unknown origin); assay type: ADME; summary of the method: as §2
T2 sequence (P05177 whole entry): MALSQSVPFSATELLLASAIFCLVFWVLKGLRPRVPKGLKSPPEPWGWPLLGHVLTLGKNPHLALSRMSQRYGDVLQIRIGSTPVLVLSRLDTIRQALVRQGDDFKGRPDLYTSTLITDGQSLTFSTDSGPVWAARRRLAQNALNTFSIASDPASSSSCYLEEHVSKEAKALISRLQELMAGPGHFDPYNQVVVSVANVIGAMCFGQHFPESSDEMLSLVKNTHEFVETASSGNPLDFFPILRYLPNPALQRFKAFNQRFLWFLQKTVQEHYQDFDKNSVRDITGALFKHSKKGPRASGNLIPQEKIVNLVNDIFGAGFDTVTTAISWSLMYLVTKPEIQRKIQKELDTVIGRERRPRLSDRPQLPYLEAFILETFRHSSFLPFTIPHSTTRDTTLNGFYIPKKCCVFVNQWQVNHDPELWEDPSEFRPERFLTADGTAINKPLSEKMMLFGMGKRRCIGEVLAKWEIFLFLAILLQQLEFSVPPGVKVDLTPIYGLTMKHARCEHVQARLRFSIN

[18] = Stability in human hepatocytes assessed as compound remaining incubated for 60 mins under shaking condition by LC-MS/MS analysis; assay type: ADME, cell-based, Hepatocyte; settings: read-out: Stability; summary of the method: as §4
[19] = Clearance in mouse; assay type: ADME, organism-based; settings: in vivo
[20] = Half-life in mouse; assay type: ADME, organism-based; settings: in vivo
Cytochrome P450 3A4 = Cytochrome P450 3A4 (Homo sapiens, UniProt P08684); test: Inhibition of CYP3A4 (unknown origin); assay type: ADME; summary of the method: as §2
[21] = AUC(0 to infinity) in rat at 2 mg/kg, po; assay type: ADME, organism-based; design: dose 2 mg/kg, route oral, time infinity; settings: in vivo
[22] = AUCinfinity in rat at 0.5 mg/kg, iv; assay type: ADME, organism-based; design: dose 0.5 mg/kg, route intravenous, time infinity; settings: in vivo
[23] = Hepatic clearance in rat at 0.5 mg/kg, iv; assay type: ADME, organism-based; settings: in vivo

Cytochrome P450 3A4, sequence (P08684 whole entry): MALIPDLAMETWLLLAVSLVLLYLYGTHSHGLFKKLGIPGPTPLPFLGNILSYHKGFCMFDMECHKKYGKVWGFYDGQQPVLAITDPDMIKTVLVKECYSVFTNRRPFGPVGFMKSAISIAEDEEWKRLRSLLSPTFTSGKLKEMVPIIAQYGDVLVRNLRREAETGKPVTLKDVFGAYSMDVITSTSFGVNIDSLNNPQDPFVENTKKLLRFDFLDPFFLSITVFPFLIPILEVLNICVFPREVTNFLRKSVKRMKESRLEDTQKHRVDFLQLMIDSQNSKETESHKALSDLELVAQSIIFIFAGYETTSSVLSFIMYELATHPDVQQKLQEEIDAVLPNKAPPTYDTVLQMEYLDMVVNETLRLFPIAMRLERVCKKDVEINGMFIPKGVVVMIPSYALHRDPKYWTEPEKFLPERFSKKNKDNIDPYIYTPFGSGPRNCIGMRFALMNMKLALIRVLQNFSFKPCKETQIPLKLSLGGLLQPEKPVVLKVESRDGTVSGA
Cytochrome P450 2D6, sequence (P10635 whole entry): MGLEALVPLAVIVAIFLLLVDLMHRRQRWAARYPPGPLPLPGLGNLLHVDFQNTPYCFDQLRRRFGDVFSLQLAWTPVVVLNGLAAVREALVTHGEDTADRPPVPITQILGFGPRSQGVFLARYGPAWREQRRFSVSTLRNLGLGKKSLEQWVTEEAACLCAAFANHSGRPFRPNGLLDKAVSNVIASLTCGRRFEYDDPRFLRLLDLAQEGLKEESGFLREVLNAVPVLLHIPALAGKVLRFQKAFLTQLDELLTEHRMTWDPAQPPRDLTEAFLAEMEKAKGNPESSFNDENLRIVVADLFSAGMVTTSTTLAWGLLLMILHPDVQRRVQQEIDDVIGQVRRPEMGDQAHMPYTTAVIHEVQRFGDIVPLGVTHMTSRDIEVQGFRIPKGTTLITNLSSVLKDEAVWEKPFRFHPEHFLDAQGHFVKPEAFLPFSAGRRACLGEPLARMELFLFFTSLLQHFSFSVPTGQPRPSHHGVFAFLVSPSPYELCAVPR
Cytochrome P450 2C9, sequence (P11712 whole entry): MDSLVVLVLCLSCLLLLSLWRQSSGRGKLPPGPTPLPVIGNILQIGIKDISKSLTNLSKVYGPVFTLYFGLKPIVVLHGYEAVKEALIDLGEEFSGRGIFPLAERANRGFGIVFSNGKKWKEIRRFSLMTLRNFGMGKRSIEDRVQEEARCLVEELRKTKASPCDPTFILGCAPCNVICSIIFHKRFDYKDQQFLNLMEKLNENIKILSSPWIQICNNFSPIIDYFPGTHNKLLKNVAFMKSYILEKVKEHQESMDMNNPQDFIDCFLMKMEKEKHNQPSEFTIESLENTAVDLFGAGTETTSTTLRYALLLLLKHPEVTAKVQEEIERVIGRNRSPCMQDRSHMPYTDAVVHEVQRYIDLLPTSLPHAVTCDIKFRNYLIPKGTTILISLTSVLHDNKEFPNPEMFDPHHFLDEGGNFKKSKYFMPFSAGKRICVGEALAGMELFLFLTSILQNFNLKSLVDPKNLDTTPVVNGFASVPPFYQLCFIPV
Cytochrome P450 2C19, sequence (P33261 whole entry): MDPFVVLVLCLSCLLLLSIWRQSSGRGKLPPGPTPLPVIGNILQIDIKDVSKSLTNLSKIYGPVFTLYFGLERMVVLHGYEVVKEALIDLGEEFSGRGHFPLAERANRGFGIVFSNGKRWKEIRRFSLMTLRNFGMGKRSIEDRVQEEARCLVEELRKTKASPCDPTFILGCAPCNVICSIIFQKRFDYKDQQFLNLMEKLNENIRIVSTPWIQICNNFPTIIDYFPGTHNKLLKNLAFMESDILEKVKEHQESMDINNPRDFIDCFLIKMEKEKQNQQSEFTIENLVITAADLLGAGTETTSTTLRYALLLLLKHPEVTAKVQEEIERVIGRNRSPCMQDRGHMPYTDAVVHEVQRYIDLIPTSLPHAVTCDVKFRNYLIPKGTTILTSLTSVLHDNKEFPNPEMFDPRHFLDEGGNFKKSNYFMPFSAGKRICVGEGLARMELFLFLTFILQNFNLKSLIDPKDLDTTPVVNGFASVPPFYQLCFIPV

For `C[C@@H]1CC(c2cnc3c(C#N)nn([C@H](C)c4ccc(Cl)cc4Cl)c3n2)=CC[C@@H]1N1CCC[C@H]1CO`, which CLH [1] is on record?
The CLH was 74.7 mL/min/kg.

What about the bioavailability [2] of the same compound?
Its bioavailability is 28%.

And the bioavailability [3]?
The bioavailability was 26%.

And the half-life [4]?
Its half-life is 16.4 h.

What about the IC50 (Cytochrome P450 2D6) of the same compound?
Its IC50 is > 10000 nM.

What about the Vd [5] of the same compound?
The Vd was 9.8 L/kg.

What about the half-life [6] of the same compound?
Its half-life is 4.1 h.

What about the CLH [7] of the same compound?
The CLH was 10.7 mL/min/kg.

What about the bioavailability [8] of the same compound?
Its bioavailability is 75%.

What about the half-life [9] of the same compound?
Its half-life is 9.9 h.

What about the inhibition (Mus musculus [10]) of the same compound?
Its inhibition is “Dose-dependent effect”.

What about the bioavailability [11] of the same compound?
The bioavailability was 30%.

And the IC50 [12]?
Its IC50 is 40 nM.

And the Vd [13]?
Its Vd is 5.7 L/kg.

What about the inhibition in vivo at 30 mg/kg (Mus musculus [14]) of the same compound?
Its inhibition in vivo at 30 mg/kg is 100%.

What about the half-life [15] of the same compound?
The half-life was 2.2 h.

What about the IC50 (Cytochrome P450 2C9) of the same compound?
The IC50 was > 10000 nM.

And the CLH [16]?
Its CLH is 11.3 mL/min/kg.

What about the remaining at 1 h [17] of the same compound?
The remaining at 1 h was 32%.

And the IC50 (Cytochrome P450 2C19)?
The IC50 was > 10000 nM.

What about the IC50 (Cytochrome P450 1A2) of the same compound?
The IC50 was > 10000 nM.

What about the remaining at 1 h [18] of the same compound?
The remaining at 1 h was 81%.

And the clearance [19]?
Its clearance is 12 mL/min/kg.

What about the half-life [20] of the same compound?
The half-life was 7.6 h.

What about the IC50 (Cytochrome P450 3A4) of the same compound?
Its IC50 is > 10000 nM.

And the AUC(0-inf) [21]?
The AUC(0-inf) was 125 ng·h/mL.

With `Cc1nn([C@H](C)c2ccc(Cl)cc2Cl)c2nc(N3CC[C@H](N4CCCC4)[C@H](C)C3)cnc12` as the compound, how does the IC50 [12] read?
The IC50 was 69 nM.

Which results are given for `C[C@@H]1CC(c2cnc3c(C#N)nn([C@H](C)c4ccc(Cl)cc4Cl)c3n2)=CC[C@@H]1N1CCC[C@H]1C(N)=O`?
IC50 [12]: 54 nM; remaining at 1 h [17]: 71%; remaining at 1 h [18]: 97%

With `Cc1nn([C@H](C)c2ccc(Cl)cc2Cl)c2nc(N3CC[C@H](N4CCC[C@H]4C(=O)O)[C@H](C)C3)cnc12` as the compound, how does the IC50 [12] read?
Its IC50 is 670 nM.

With `C[C@@H]1CC(c2cnc3c(C#N)nn([C@H](C)c4ccc(Cl)cc4Cl)c3n2)=CC[C@@H]1N1CCC[C@H]1C(C)(C)O` as the compound, how does the IC50 [12] read?
The IC50 was 384 nM.

Which IC50 [12] does the source give for `Cc1nn([C@H](C)c2ccc(Cl)cc2Cl)c2nc(N3CC[C@H](N4CCC[C@@H]4C)[C@H](C)C3)cnc12` here?
The IC50 was 172 nM.

Which IC50 [12] does the source give for `C[C@@H]1CC(c2cnc3c(C#N)nn([C@H](C)c4ccc(Cl)cc4Cl)c3n2)=CC[C@@H]1N1CCC[C@H]1CN` here?
The IC50 was 229 nM.

What about the remaining at 1 h [17] of the same compound?
Its remaining at 1 h is 100%.

What about the remaining at 1 h [18] of the same compound?
The remaining at 1 h was 100%.

For `Cc1nn([C@H](C)c2ccc(Cl)cc2Cl)c2nc(N3CC[C@H](N4CCC[C@H]4CCC#N)[C@H](C)C3)cnc12`, which IC50 [12] is on record?
Its IC50 is 41 nM.

With `Cc1nn([C@H](C)c2ccc(Cl)cc2Cl)c2nc(N3CC[C@H](N4CCC[C@H]4C(N)=O)[C@H](C)C3)cnc12` as the compound, how does the IC50 [12] read?
Its IC50 is 170 nM.

With `Cc1nn([C@H](C)c2ccc(Cl)cc2Cl)c2nc(N3CC[C@H](N4CCCCC4)[C@H](C)C3)cnc12` as the compound, how does the IC50 [12] read?
Its IC50 is 42 nM.

With `Cc1nn([C@H](C)c2ccc(Cl)cc2Cl)c2nc(C3=CC[C@H](N4CCC[C@H]4CO)[C@H](C)C3)cnc12` as the compound, how does the IC50 [12] read?
Its IC50 is 36 nM.

And the remaining at 1 h [17]?
The remaining at 1 h was 35%.

And the remaining at 1 h [18]?
The remaining at 1 h was 99%.

Which CLH [1] does the source give for `C[C@@H]1CN(c2cnc3c(C#N)nn([C@H](C)c4ccc(Cl)cc4Cl)c3n2)CC[C@@H]1N1CCC[C@H]1CO` here?
Its CLH is 114.6 mL/min/kg.

And the bioavailability [2]?
The bioavailability was 7%.

What about the IC50 (Cytochrome P450 2D6) of the same compound?
Its IC50 is > 10000 nM.

What about the Vd [5] of the same compound?
Its Vd is 13.4 L/kg.

And the half-life [6]?
Its half-life is 2.1 h.

And the IC50 [12]?
Its IC50 is 27 nM.

And the IC50 (Cytochrome P450 2C9)?
Its IC50 is > 10000 nM.

What about the remaining at 1 h [17] of the same compound?
The remaining at 1 h was 19%.

What about the IC50 (Cytochrome P450 2C19) of the same compound?
The IC50 was > 10000 nM.

And the IC50 (Cytochrome P450 1A2)?
The IC50 was > 10000 nM.

What about the remaining at 1 h [18] of the same compound?
The remaining at 1 h was 74%.

What about the IC50 (Cytochrome P450 3A4) of the same compound?
Its IC50 is > 10000 nM.

What about the AUC(0-inf) [21] of the same compound?
The AUC(0-inf) was 23.2 ng·h/mL.

What does the source list for `CC1CN(c2cnc3cnn(C(C)c4ccc(Cl)cc4Cl)c3n2)CCC1N1CCCCC1` (stereo not drawn)?
AUC(0-inf) [22]: 68 ng·h/mL; CLH [23]: 121.7 mL/min/kg; IC50 [12]: 238 nM
